The record followed here is PubChem BioAssay.

Calls of active or inactive are those of the source. Cut-off read from the data, not from the text of the source, unless noted: active = inhibition above about 30%; inactive = the rest.

By viability is commonly meant a read-out of living cells in per cent, often relative to untreated cells. The term inhibition denotes the change of the read-out against control, counted positive when it falls.

Experiment [1] is described as follows: reducers of endogenous Her2 protein level, primary screen, SKBR3 breast tumor cells, AlphaScreen, ATP viability (AID 461;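 active = Her2 level under about 52% in both replicate screens, with viability over 70% of control, limit read from the data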;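 for Her2 level: lower value means less Her2 protein in the cells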;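 for viability: percent of carrier control wells set as 100% viability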). As to conditions: 18-24 h, measured here: SKBR3 viability, ATP luminescence, at 10 µM. Background: Bead proximity is the source of the signal in Alpha formats.
Experiment [2] deals with Receptor tyrosine-protein kinase erbB-2 (Homo sapiens) (UniProt P04626). Described as above. As to conditions: 18-24 h, at 10 µM, stronger effect = lower value.
Chain of Receptor tyrosine-protein kinase erbB-2 (Homo sapiens) (P04626 whole entry, looked up): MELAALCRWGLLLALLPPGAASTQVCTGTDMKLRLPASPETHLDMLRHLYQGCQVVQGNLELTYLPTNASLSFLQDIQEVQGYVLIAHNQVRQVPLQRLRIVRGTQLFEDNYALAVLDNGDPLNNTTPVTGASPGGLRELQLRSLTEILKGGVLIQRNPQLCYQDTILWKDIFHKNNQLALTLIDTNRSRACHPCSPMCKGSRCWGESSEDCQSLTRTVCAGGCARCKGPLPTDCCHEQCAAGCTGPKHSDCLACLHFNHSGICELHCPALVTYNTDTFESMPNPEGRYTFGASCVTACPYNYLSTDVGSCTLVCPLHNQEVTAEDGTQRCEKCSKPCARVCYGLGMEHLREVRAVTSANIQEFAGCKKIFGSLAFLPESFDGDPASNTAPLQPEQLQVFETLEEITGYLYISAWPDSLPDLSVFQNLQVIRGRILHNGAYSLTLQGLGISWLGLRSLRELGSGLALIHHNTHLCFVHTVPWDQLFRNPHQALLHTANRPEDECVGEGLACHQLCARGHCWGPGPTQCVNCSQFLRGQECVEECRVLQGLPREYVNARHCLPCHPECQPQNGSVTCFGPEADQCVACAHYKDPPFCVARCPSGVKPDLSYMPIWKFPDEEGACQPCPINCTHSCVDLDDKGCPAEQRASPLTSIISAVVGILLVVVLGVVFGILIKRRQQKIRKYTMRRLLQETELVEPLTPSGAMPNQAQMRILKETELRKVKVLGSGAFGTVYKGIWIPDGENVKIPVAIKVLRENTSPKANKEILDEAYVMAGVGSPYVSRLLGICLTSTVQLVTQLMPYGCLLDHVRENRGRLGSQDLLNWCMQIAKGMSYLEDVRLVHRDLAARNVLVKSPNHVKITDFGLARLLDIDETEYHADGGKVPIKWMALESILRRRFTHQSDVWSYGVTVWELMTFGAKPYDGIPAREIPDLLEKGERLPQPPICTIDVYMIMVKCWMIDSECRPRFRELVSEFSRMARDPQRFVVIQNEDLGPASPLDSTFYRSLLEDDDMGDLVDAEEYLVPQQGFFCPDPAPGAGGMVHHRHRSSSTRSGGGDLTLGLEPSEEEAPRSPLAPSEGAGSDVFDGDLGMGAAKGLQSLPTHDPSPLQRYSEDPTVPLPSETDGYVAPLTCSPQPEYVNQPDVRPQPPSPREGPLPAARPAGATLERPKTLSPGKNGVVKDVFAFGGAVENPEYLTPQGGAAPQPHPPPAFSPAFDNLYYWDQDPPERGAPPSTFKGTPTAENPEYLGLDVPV
Experiment [3] in a line: SK-BR-3 cell growth inhibitors, pilot screen, 24 h, human (AID 572;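 active = viability at or below 10% of carrier control in both of two separate runs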;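 note: compound exposure lasted between 18 and 24 h rather than exactly 24 h; 100% = carrier-treated control wells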). As to conditions: SK-BR-3 viability, CellTiter-Glo luminescence, at 10 µM, stronger effect = lower value. (In general: Cellular ATP, detected with luciferase, serves as a proxy for viable cell number.)
The nature of experiment [4]: HUVEC growth inhibition – cell-based, human, primary screen (AID 575;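 active = viability at or below 30% in both replicate assays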;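 note: 100% = median of untreated cell wells with 0.1% DMSO on each plate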). As to conditions: HUVEC proliferation, CellTiter-Glo luminescence, 72 h; at 10 µM; stronger effect = lower value. A digest of the protocol:
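System – primary HUVEC, no more than 12 passages · Medium – Low-serum (2% FBS) EBM, supplemented · Times – 72 h exposure, 37 °C, 5% CO2, 30 min RT equilibration · Measured by – luminescent ATP assay · Read-out – % viability relative to median vehicle-well signal on each plate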

The nature of experiment [5]: growth inhibitors of H69AR lung tumor, primary screen, human, duplicate replicates (AID 580;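 active = viability at or under a set limit in both replicates, limit being median viability minus 3 SD, cut at about 48% in these data, passing the limit was not always enough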;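 note: 100% = mean luminescence of untreated wells and 0% = no signal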). As to conditions: H69AR lung tumor cells viability, ATP luminescence, 72 h; at 10 µM; stronger effect = lower value.
Experiment [6] is described as follows: reversal of MRP1-mediated doxorubicin resistance, pilot screen, H69AR cells, doxorubicin co-treatment (AID 601;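 active = viability loss from added drug above about 55%, and viability with drug at most 40%, in both replicates, limit read from the data, passing the limit was not always enough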). As to conditions: CellTiter-Glo, 72 h, at 10 µM; for differential viability (reversal): stronger effect = higher value.
Experiment [7] is described as follows: 384-well plate pilot, post-Golgi transport modulator project, inhibition of yeast transport mutant growth (AID 636; in the data active = inhibition above about 31%). As to conditions: absorbance 615 nm, about 18 h, stronger effect = higher value.
Experiment [8] in a line: growth suppression of yeast trafficking mutant, preliminary HTS, modulators of trafficking downstream of Golgi apparatus project, 1536-format plate, OD 615 nm (AID 637). As to conditions: yeast transport mutant growth, absorbance 615 nm, 18 h; stronger effect = higher value.
The mark [9] stands for this setting: H69AR cells + 2 uM doxorubicin, measured here: viability with 2 uM doxorubicin, stronger effect = lower value.
Setting [10] is: H69AR cells, compound alone cytotoxicity.

With `CCn1c(=S)sc2nc(C)sc21`, the viability in experiment [1] was 94%; in experiment [3], 94% (inactive); in experiment [4], 96.6% (inactive); in experiment [5] it was 93.7% (inactive); in experiment [6] (setting [9]) it was 90.1%; in experiment [6] (setting [10]), 93.7%. Moreover, the Her2 level in experiment [2] is 100% (inactive). In addition, in experiment [6] (H69AR cells + 2 uM doxorubicin), the differential viability (reversal) was 3.59% (inactive). Also, the figures for the inhibition in experiment [7] and in experiment [8] were -4.27% (inactive) and 1.94% (inactive), respectively.
Turning to `CC(C)=CCCC(C)N(C=O)C(C)CCC=C(C)C` (stereo not given), the viability in experiment [1] is 84.5%; in experiment [3] it was 84.5% (inactive); in experiment [4], 76.3% (inactive); in experiment [5], 87.8% (inactive); in experiment [6] (setting [9]), 80.7%; in experiment [6] (setting [10]), 87.8%. Moreover, in experiment [2], the Her2 level is 94% (inactive). The differential viability (reversal) in experiment [6] (H69AR cells + 2 uM doxorubicin) is 7.05% (inactive). The inhibition in experiment [7] is -0.68% (inactive); in experiment [8], -2.7% (inactive).
Turning to `COc1ccc(-c2noc(CN3CCC(Cc4ccccc4)CC3)n2)cc1`, the viability in experiment [1] is 94%; in experiment [3] it was 94% (inactive); in experiment [4], 87.5% (inactive); in experiment [5], 93.5% (inactive); in experiment [6] (setting [9]), 88.9%; in experiment [6] (setting [10]), 93.5%. The Her2 level in experiment [2] was 112% (inactive). Besides, the differential viability (reversal) in experiment [6] (H69AR cells + 2 uM doxorubicin) is 4.6% (inactive). The inhibition is -4.8% (inactive) in experiment [7] and -3.39% (inactive) in experiment [8].
Consider `Cc1nc(CNS(=O)(=O)c2ccc3c(c2)OCCO3)cs1`, for which the viability in experiment [1] was 96%; in experiment [3] it was 96% (inactive); in experiment [4], 105% (inactive); in experiment [5] it was 96.6% (inactive); in experiment [6] (setting [9]), 96.9%; in experiment [6] (setting [10]), 96.6%. Besides, the Her2 level in experiment [2] is 142% (inactive). Further, the differential viability (reversal) in experiment [6] (H69AR cells + 2 uM doxorubicin) was -0.265% (inactive). For the same compound, the inhibition in experiment [7] is 2.24% (inactive); in experiment [8], 9.51% (inactive).
Regarding `CCn1nnc(NC(=O)c2ccc(-c3ccc(Cl)cc3)o2)n1`, the viability in experiment [1] was 87.5%; in experiment [3], 87.5% (inactive); in experiment [4], 90% (inactive); in experiment [5] it was 91.2% (inactive); in experiment [6] (setting [9]), 88%; in experiment [6] (setting [10]) it was 91.2%. The Her2 level in experiment [2] was 122% (inactive). Further, the differential viability (reversal) in experiment [6] (H69AR cells + 2 uM doxorubicin) is 3.21% (inactive). Moreover, the inhibition was -6.62% (inactive) in experiment [7] and -0.66% (inactive) in experiment [8].
On to `Cc1nc2ccccn2c1P(=O)(N1CCCCC1)N1CCCCC1`, for which the viability was 92.5% in experiment [1]; 92.5% (inactive) in experiment [3]; 117% (inactive) in experiment [4]; 91% (inactive) in experiment [5]; 89.3% in experiment [6] (setting [9]); 91% in experiment [6] (setting [10]). Also, the Her2 level in experiment [2] is 112% (inactive). The differential viability (reversal) in experiment [6] (H69AR cells + 2 uM doxorubicin) is 1.72% (inactive). The values for the inhibition in experiment [7] and in experiment [8] were -2.93% (inactive) and 0% (inactive), respectively.
With `CC(C)(C)NC(=O)C(c1ccco1)N(C(=O)Cn1nnc(-c2ccc(F)cc2)n1)c1ccccc1F` (stereo not given), the viability in experiment [1] is 99%; in experiment [3], 99% (inactive); in experiment [4], 96% (inactive); in experiment [5], 99.3% (inactive); in experiment [6] (setting [9]), 110%; in experiment [6] (setting [10]), 99.3%. Also, in experiment [2], the Her2 level was 84% (inactive). Moreover, the differential viability (reversal) in experiment [6] (H69AR cells + 2 uM doxorubicin) was -11% (inactive). For the same compound, the inhibition in experiment [7] was -5.54% (inactive); in experiment [8], 21.8% (inactive).
On to `O=S(=O)(NCc1cn2ccsc2n1)c1ccc2c(c1)OCCO2`, for which the viability in experiment [1] was 117%; in experiment [3] it was 117% (inactive); in experiment [4] it was 96.4% (inactive); in experiment [5], 105% (inactive); in experiment [6] (setting [9]), 95.5%; in experiment [6] (setting [10]), 105%. For the same compound, the Her2 level in experiment [2] is 102% (inactive). In experiment [6] (H69AR cells + 2 uM doxorubicin), the differential viability (reversal) was 9.79% (inactive). Besides, the inhibition in experiment [7] is -7.07% (inactive); in experiment [8], -2.26% (inactive).
On to `COc1ccc2cc(CN(Cc3ccco3)C(c3nnnn3C3CCCCC3)C(C)C)c(=O)[nH]c2c1` (stereo not given), for which the viability in experiment [1] was 100%; in experiment [3], 100% (inactive); in experiment [4], 47.1% (inactive); in experiment [5] it was 33.1% (active); in experiment [6] (setting [9]), 25.8%; in experiment [6] (setting [10]), 33.1%. Moreover, the Her2 level in experiment [2] was 83% (inactive). Further, the differential viability (reversal) in experiment [6] (H69AR cells + 2 uM doxorubicin) is 7.31% (inactive). Further, the inhibition in experiment [7] was -0.54% (inactive); in experiment [8], -4.59% (inactive).
On to `Cn1ccnc1SCCC#N`, for which the viability was 100% in experiment [1]; 100% (inactive) in experiment [3]; 92.5% (inactive) in experiment [4]; 99% (inactive) in experiment [5]; 97.3% in experiment [6] (setting [9]); 99% in experiment [6] (setting [10]). Also, the Her2 level in experiment [2] was 89.5% (inactive). The differential viability (reversal) in experiment [6] (H69AR cells + 2 uM doxorubicin) was 1.65% (inactive). Moreover, the values for the inhibition in experiment [7] and in experiment [8] were -2% (inactive) and 11% (inactive), respectively.
For `CCCC(C(=O)NCc1ccco1)N(C(=O)CNS(=O)(=O)c1ccc(Cl)cc1)C1CCCC1` (stereo not given), the viability in experiment [1] was 122%; in experiment [3] it was 122% (inactive); in experiment [4], 74.1% (inactive); in experiment [5] it was 82.7% (inactive); in experiment [6] (setting [9]), 86.8%; in experiment [6] (setting [10]), 82.7%. For the same compound, the Her2 level in experiment [2] is 91% (inactive). The differential viability (reversal) in experiment [6] (H69AR cells + 2 uM doxorubicin) is -4.13% (inactive). Moreover, the inhibition in experiment [7] was -0.13% (inactive); in experiment [8], 3.55% (inactive).
As for `O=C(CSc1nnnn1-c1ccccc1)c1cc2ccccc2oc1=O`, the viability in experiment [1] was 95.5%; in experiment [3], 95.5% (inactive); in experiment [4] it was 86.5% (inactive); in experiment [5], 74.2% (inactive); in experiment [6] (setting [9]) it was 78.3%; in experiment [6] (setting [10]) it was 74.2%. Also, the Her2 level in experiment [2] was 102% (inactive). Also, the differential viability (reversal) in experiment [6] (H69AR cells + 2 uM doxorubicin) is -4.18% (inactive). The inhibition in experiment [7] is -6.62% (inactive); in experiment [8], -6.83% (inactive).
On to `CCOc1cc(C(=O)NCc2ccncc2)cc(OCC)c1OCC`, for which the viability is 117% in experiment [1]; 117% (inactive) in experiment [3]; 94.4% (inactive) in experiment [4]; 90.7% (inactive) in experiment [5]; 87.7% in experiment [6] (setting [9]); 90.7% in experiment [6] (setting [10]). In experiment [2], the Her2 level is 92% (inactive). In experiment [6] (H69AR cells + 2 uM doxorubicin), the differential viability (reversal) was 2.97% (inactive). Also, the inhibition in experiment [7] is -6.27% (inactive); in experiment [8] it was -4.76% (inactive).
Consider `CC(=O)Nc1ccccc1-c1nc2ccc(C(=O)N3CCN(c4ccccc4)CC3)cc2[nH]c1=O`, for which the viability in experiment [1] was 99.5%; in experiment [3], 99.5% (inactive); in experiment [4] it was 86.2% (inactive); in experiment [5], 93.4% (inactive); in experiment [6] (setting [9]) it was 95%; in experiment [6] (setting [10]), 93.4%. The Her2 level in experiment [2] is 88% (inactive). The differential viability (reversal) in experiment [6] (H69AR cells + 2 uM doxorubicin) is -1.66% (inactive). The inhibition in experiment [7] is -1.33% (inactive); in experiment [8], 1.15% (inactive).
Regarding `O=C(/C=N/O)NCc1ccncc1`, the viability in experiment [1] was 100%; in experiment [3], 100% (inactive); in experiment [4], 102% (inactive); in experiment [5], 108% (inactive); in experiment [6] (setting [9]) it was 100%; in experiment [6] (setting [10]), 108%. Also, the Her2 level in experiment [2] was 94.5% (inactive). Further, the differential viability (reversal) in experiment [6] (H69AR cells + 2 uM doxorubicin) is 7.88% (inactive). Further, the inhibition in experiment [7] is -1.43% (inactive); in experiment [8] it was -3.81% (inactive).
In the case of `Cc1[nH]c(=O)[nH]c(=O)c1S(=O)(=O)N(C)Cc1ccccc1`, the viability is 108% in experiment [1]; 108% (inactive) in experiment [3]; 96.2% (inactive) in experiment [4]; 105% (inactive) in experiment [5]; 92.5% in experiment [6] (setting [9]); 105% in experiment [6] (setting [10]). In experiment [2], the Her2 level is 106% (inactive). Moreover, the differential viability (reversal) in experiment [6] (H69AR cells + 2 uM doxorubicin) was 12.3% (inactive). Further, the inhibition in experiment [7] was -0.66% (inactive); in experiment [8], -4.6% (inactive).
